From ChEMBL document CHEMBL1275484, “Rifampin and rifaximin resistance in clinical isolates of Clostridium difficile” (Antimicrob Agents Chemother, 2008)
≈ marks a conversion by molar mass, not a printed value.

Columns and labels:
Format in all cases: functional
Clostridioides difficile [1] = test: Antimicrobial activity against Clostridium difficile isolate 58 by Etest
In short: (§1)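 Rifampin Etest strips were run on brucella blood agar following the manufacturer's instructions to give an MIC. Clinical isolates were typed by HindIII REA.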

Clostridioides difficile [2] = test: Antimicrobial activity against Clostridium difficile isolate 79 by Etest
In short: (§2)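 Rifampin MIC by Etest on brucella blood agar, run per the strip manufacturer's instructions, against clinical isolates typed by HindIII REA.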

Clostridioides difficile [3] = test: Antimicrobial activity against rifaximin-resistant Clostridium difficile isolate 26 expressing RpoB R505K mutant by agar dilution method
In short: (§3)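 MICs were found by the CLSI reference agar dilution method for anaerobes, with endpoints read per M11-A7 and C. difficile […] as control. Rifaximin was dissolved in methanol, diluted in 0.1 M phosphate buffer pH 7.4 with 0.45% SDS, and tested at 0.0009–256 μg/ml. Rifampin was dissolved in methanol, diluted in water, and tested at 0.00001–256 μg/ml.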

Clostridioides difficile [4] = test: Antimicrobial activity against Clostridium difficile isolate 1 by Etest
In short: (§4)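 Rifampin MIC by Etest strip on brucella blood agar, run per the strip maker's instructions. Isolates were HindIII REA-typed clinical C. difficile.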

Clostridioides difficile [5] = test: Antimicrobial activity against Clostridium difficile isolate 51 by Etest; in short: as §1
Clostridioides difficile [6] = test: Antimicrobial activity against Clostridium difficile isolate 45 by Etest; in short: as §1
Clostridioides difficile [7] = test: Antimicrobial activity against Clostridium difficile isolate 60 by Etest; in short: as §1
Clostridioides difficile [8] = test: Antimicrobial activity against Clostridium difficile isolate 80 by Etest; in short: as §2
Clostridioides difficile [9] = test: Antimicrobial activity against Clostridium difficile isolate 78 by agar dilution method
In short: (§5)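 CLSI reference agar dilution for anaerobes, with endpoints read per guideline M11-A7. Rifaximin was dissolved in methanol, diluted in 0.1 M phosphate buffer pH 7.4 with 0.45% SDS, and tested at 0.0009–256 μg/ml. Rifampin was dissolved in methanol, diluted in water, and tested at 0.00001–256 μg/ml. Control strain: C. difficile ATCC […]. Isolates were typed by HindIII REA.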

Clostridioides difficile [10] = test: Antimicrobial activity against Clostridium difficile isolate 40 by agar dilution method
In short: (§6)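 CLSI reference agar dilution method for anaerobes, with endpoints read per guideline M11-A7. Rifaximin was dissolved in methanol, diluted in 0.1 M phosphate buffer (pH 7.4) with 0.45% SDS, and tested at 0.0009–256 μg/ml. Rifampin was dissolved in methanol, diluted in water, and tested at 0.00001–256 μg/ml. C. difficile ATCC […] served as control. Isolates were typed by HindIII REA.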

Clostridioides difficile [11] = test: Antimicrobial activity against rifaximin-resistant Clostridium difficile isolate 18 expressing RpoB R505K mutant by Etest
In short: (§7)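 Rifampin Etest on clinical C. difficile isolates typed by HindIII REA, run per the strip manufacturer's instructions on brucella blood agar, with the MIC read from the strip.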

Clostridioides difficile [12] = test: Antimicrobial activity against Clostridium difficile isolate 27 by agar dilution method
In short: (§8)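 MIC by CLSI reference agar dilution for anaerobes, with endpoints read per M11-A7 and C. difficile […] as control. Rifaximin was dissolved in methanol, diluted in 0.1 M phosphate buffer pH 7.4 plus 0.45% SDS, and tested at 0.0009–256 μg/ml. Rifampin was dissolved in methanol, diluted in water, and tested at 0.00001–256 μg/ml.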

Clostridioides difficile [13] = test: Antimicrobial activity against Clostridium difficile isolate 44 by Etest; in short: as §1
Clostridioides difficile [14] = test: Antimicrobial activity against rifaximin-resistant Clostridium difficile isolate 50 expressing RpoB R505K mutant by Etest; in short: as §7
Clostridioides difficile [15] = test: Antimicrobial activity against Clostridium difficile isolate 49 by agar dilution method; in short: as §6
Clostridioides difficile [16] = test: Antimicrobial activity against Clostridium difficile isolate 38 by agar dilution method; in short: as §6
Clostridioides difficile [17] = test: Antimicrobial activity against Clostridium difficile isolate 10 by agar dilution method; in short: as §8
Clostridioides difficile [18] = test: Antimicrobial activity against Clostridium difficile isolate 69 by Etest; in short: as §2
Clostridioides difficile [19] = test: Antimicrobial activity against Clostridium difficile isolate 48 by agar dilution method; in short: as §6
Clostridioides difficile [20] = test: Antimicrobial activity against rifaximin-resistant Clostridium difficile isolate 65 expressing RpoB H502N and R505K mutants by Etest; in short: as §7
Clostridioides difficile [21] = test: Antimicrobial activity against Clostridium difficile isolate 53 by agar dilution method; in short: as §6
Clostridioides difficile [22] = test: Antimicrobial activity against rifaximin-resistant Clostridium difficile isolate 65 expressing RpoB H502N and R505K mutants by agar dilution method; in short: as §3
Clostridioides difficile [23] = test: Antimicrobial activity against Clostridium difficile isolate 79 by agar dilution method; in short: as §5
Clostridioides difficile [24] = test: Antimicrobial activity against Clostridium difficile isolate 34 by agar dilution method; in short: as §8
Clostridioides difficile [25] = test: Antimicrobial activity against Clostridium difficile isolate 34 by Etest; in short: as §4
Clostridioides difficile [26] = test: Antimicrobial activity against Clostridium difficile isolate 8 by Etest; in short: as §2
Clostridioides difficile [27] = test: Antimicrobial activity against Clostridium difficile isolate 37 by Etest; in short: as §4
Clostridioides difficile [28] = test: Antimicrobial activity against Clostridium difficile isolate 39 by agar dilution method; in short: as §6
Clostridioides difficile [29] = test: Antimicrobial activity against rifaximin-resistant Clostridium difficile isolate 64 expressing RpoB H502R mutant by agar dilution method; in short: as §3
Clostridioides difficile [30] = test: Antimicrobial activity against Clostridium difficile isolate 32 by Etest; in short: as §4
Clostridioides difficile [31] = test: Antimicrobial activity against Clostridium difficile isolate 6 by Etest; in short: as §1
Clostridioides difficile [32] = test: Antimicrobial activity against Clostridium difficile isolate 31 by Etest; in short: as §4
Clostridioides difficile [33] = test: Antimicrobial activity against Clostridium difficile isolate 29 by agar dilution method; in short: as §8
Clostridioides difficile [34] = test: Antimicrobial activity against Clostridium difficile isolate 1 by agar dilution method; in short: as §8
Clostridioides difficile [35] = test: Antimicrobial activity against Clostridium difficile isolate 31 by agar dilution method; in short: as §8
Clostridioides difficile [36] = test: Antimicrobial activity against Clostridium difficile isolate 13 by Etest; in short: as §4
Clostridioides difficile [37] = test: Antimicrobial activity against rifaximin-resistant Clostridium difficile isolate 21 expressing RpoB H502N and R505K mutants by agar dilution method; in short: as §3
Clostridioides difficile [38] = test: Antimicrobial activity against rifaximin-resistant Clostridium difficile isolate 26 expressing RpoB R505K mutant by Etest; in short: as §7
Clostridioides difficile [39] = test: Antimicrobial activity against Clostridium difficile isolate 12 expressing RpoB H502N and R505K mutants by Etest; in short: as §7
Clostridioides difficile [40] = test: Antimicrobial activity against Clostridium difficile isolate 16 by agar dilution method; in short: as §8
Clostridioides difficile [41] = test: Antimicrobial activity against Clostridium difficile isolate 46 by Etest; in short: as §1
Clostridioides difficile [42] = test: Antimicrobial activity against Clostridium difficile isolate 71 by agar dilution method; in short: as §5
Clostridioides difficile [43] = test: Antimicrobial activity against Clostridium difficile isolate 77 by Etest; in short: as §2
Clostridioides difficile [44] = test: Antimicrobial activity against Clostridium difficile isolate 5 by Etest; in short: as §1
Clostridioides difficile [45] = test: Antimicrobial activity against rifaximin-resistant Clostridium difficile isolate 24 expressing RpoB H502N and R505K mutants by agar dilution method; in short: as §3
Clostridioides difficile [46] = test: Antimicrobial activity against Clostridium difficile isolate 69 by agar dilution method; in short: as §5
Clostridioides difficile [47] = test: Antimicrobial activity against Clostridium difficile isolate 35 by Etest; in short: as §4
Clostridioides difficile [48] = test: Antimicrobial activity against Clostridium difficile isolate 7 by Etest; in short: as §2
Clostridioides difficile [49] = test: Antimicrobial activity against Clostridium difficile isolate 9 by agar dilution method; in short: as §5
Clostridioides difficile [50] = test: Antimicrobial activity against Clostridium difficile isolate 52 by agar dilution method; in short: as §6

Molecule `CO[C@H]1/C=C/O[C@@]2(C)Oc3c(C)c(O)c4c(O)c(c(/C=N/N5CCN(C)CC5)c(O)c4c3C2=O)NC(=O)/C(C)=C\C=C\[C@H](C)[C@H](O)[C@@H](C)[C@@H](O)[C@@H](C)[C@H](OC(C)=O)[C@@H]1C` [RIFAMPIN] has an MIC (Clostridioides difficile [1]) of less than 2 ng/mL, an MIC (Clostridioides difficile [2]) of less than 2 ng/mL and an MIC (Clostridioides difficile [3]) of 128000 ng/mL (≈ 156000 nM). For the same molecule, the MIC (Clostridioides difficile [4]) was less than 2 ng/mL, the MIC (Clostridioides difficile [5]) was less than 2 ng/mL and the MIC (Clostridioides difficile [6]) was less than 2 ng/mL. It also gave an MIC (Clostridioides difficile [7]) of less than 2 ng/mL, an MIC (Clostridioides difficile [8]) of less than 2 ng/mL and an MIC (Clostridioides difficile [9]) of 0.06 ng/mL (≈ 0.0729 nM). The MIC (Clostridioides difficile [10]) was 0.9 ng/mL (≈ 1.09 nM), the MIC (Clostridioides difficile [11]) was greater than 32000 ng/mL and the MIC (Clostridioides difficile [12]) was 0.4 ng/mL (≈ 0.486 nM). The MIC (Clostridioides difficile [13]) was less than 2 ng/mL, the MIC (Clostridioides difficile [14]) was greater than 32000 ng/mL and the MIC (Clostridioides difficile [15]) was 0.9 ng/mL (≈ 1.09 nM). The MIC (Clostridioides difficile [16]) was 0.4 ng/mL (≈ 0.486 nM), the MIC (Clostridioides difficile [17]) was 0.06 ng/mL (≈ 0.0729 nM) and the MIC (Clostridioides difficile [18]) was less than 2 ng/mL. The MIC (Clostridioides difficile [19]) was 0.9 ng/mL (≈ 1.09 nM), the MIC (Clostridioides difficile [20]) was greater than 32000 ng/mL and the MIC (Clostridioides difficile [21]) was 1.9 ng/mL (≈ 2.31 nM). It also gave an MIC (Clostridioides difficile [22]) greater than 256000 ng/mL, an MIC (Clostridioides difficile [23]) of 0.06 ng/mL (≈ 0.0729 nM) and an MIC (Clostridioides difficile [24]) of 0.9 ng/mL (≈ 1.09 nM). It also gave an MIC (Clostridioides difficile [25]) of 4 ng/mL (≈ 4.86 nM), an MIC (Clostridioides difficile [26]) of less than 2 ng/mL and an MIC (Clostridioides difficile [27]) of less than 2 ng/mL. For the same molecule, the MIC (Clostridioides difficile [28]) was 0.9 ng/mL (≈ 1.09 nM), the MIC (Clostridioides difficile [29]) was greater than 256000 ng/mL and the MIC (Clostridioides difficile [30]) was less than 2 ng/mL. For the same molecule, the MIC (Clostridioides difficile [31]) was less than 2 ng/mL, the MIC (Clostridioides difficile [32]) was less than 2 ng/mL and the MIC (Clostridioides difficile [33]) was 0.9 ng/mL (≈ 1.09 nM). For the same molecule, the MIC (Clostridioides difficile [34]) was 0.06 ng/mL (≈ 0.0729 nM), the MIC (Clostridioides difficile [35]) was 0.9 ng/mL (≈ 1.09 nM) and the MIC (Clostridioides difficile [36]) was less than 2 ng/mL. For the same molecule, the MIC (Clostridioides difficile [37]) was greater than 256000 ng/mL, the MIC (Clostridioides difficile [38]) was greater than 32000 ng/mL and the MIC (Clostridioides difficile [39]) was greater than 32000 ng/mL. For the same molecule, the MIC (Clostridioides difficile [40]) was 0.9 ng/mL (≈ 1.09 nM), the MIC (Clostridioides difficile [41]) was less than 2 ng/mL and the MIC (Clostridioides difficile [42]) was 0.06 ng/mL (≈ 0.0729 nM). It also gave an MIC (Clostridioides difficile [43]) of less than 2 ng/mL, an MIC (Clostridioides difficile [44]) of less than 2 ng/mL and an MIC (Clostridioides difficile [45]) greater than 256000 ng/mL. For the same molecule, the MIC (Clostridioides difficile [46]) was 0.06 ng/mL (≈ 0.0729 nM), the MIC (Clostridioides difficile [47]) was less than 2 ng/mL and the MIC (Clostridioides difficile [48]) was less than 2 ng/mL. It also gave an MIC (Clostridioides difficile [49]) of 0.06 ng/mL (≈ 0.0729 nM) and an MIC (Clostridioides difficile [50]) of 1.9 ng/mL (≈ 2.31 nM).
